# High-throughput results as filed in PubChem.
# Compounds with a hit are over-represented: about 2.3% of the library has one in this group of screens.
# TRPC4 PAM – allosteric potentiators of mouse TRPC4 channel | actives 0.42% (n = 310,000) | HEK293 TRPC4beta/mu-opioid, DAMGO EC20, Fluo-4 Ca2+ flux; hits give high values | B-score at 10 µM | AID 2227;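 active means B-score of calcium response area above 5 SD of library B-scores, with initial fluorescence ratio within 5 SD of library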;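 further: B-score of integrated fluorescence ratio over time as area under calcium response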
# Target sequence (Q9QUQ5 whole entry, looked up): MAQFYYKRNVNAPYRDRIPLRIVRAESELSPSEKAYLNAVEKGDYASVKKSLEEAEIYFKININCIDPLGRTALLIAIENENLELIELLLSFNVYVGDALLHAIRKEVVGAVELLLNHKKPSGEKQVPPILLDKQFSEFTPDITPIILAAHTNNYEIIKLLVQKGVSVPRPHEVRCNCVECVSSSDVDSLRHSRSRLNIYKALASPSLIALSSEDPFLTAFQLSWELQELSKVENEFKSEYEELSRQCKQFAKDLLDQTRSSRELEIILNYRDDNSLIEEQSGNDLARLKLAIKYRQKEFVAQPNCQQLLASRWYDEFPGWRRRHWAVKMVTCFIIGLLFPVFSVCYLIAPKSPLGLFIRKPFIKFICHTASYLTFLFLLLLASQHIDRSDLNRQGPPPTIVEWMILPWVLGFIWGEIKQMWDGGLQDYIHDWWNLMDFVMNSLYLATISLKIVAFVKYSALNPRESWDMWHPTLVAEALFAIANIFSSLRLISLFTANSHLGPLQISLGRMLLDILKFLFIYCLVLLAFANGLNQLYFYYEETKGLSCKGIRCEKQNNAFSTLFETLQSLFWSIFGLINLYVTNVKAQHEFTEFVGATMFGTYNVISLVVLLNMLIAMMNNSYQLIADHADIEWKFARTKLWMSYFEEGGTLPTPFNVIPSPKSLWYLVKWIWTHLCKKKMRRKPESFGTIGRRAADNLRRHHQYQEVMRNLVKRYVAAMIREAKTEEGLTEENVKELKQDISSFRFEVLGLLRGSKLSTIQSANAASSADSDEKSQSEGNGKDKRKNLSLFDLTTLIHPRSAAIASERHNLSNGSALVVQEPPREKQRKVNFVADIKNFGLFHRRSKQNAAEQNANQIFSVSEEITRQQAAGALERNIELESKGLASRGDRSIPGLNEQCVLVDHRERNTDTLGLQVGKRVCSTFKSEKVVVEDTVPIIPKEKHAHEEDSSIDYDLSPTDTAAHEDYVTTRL
# TRPC4 agonist – activators of mouse TRPC4 channel; Q9QUQ5; HEK293 TRPC4beta/mu-opioid, Fluo4 calcium fluorescence; hits give high values; B-score at 10 µM; actives 0.49% (n = 310,000);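 active means B-score above 5 SD of library B-scores, and initial fluorescence ratio not above library mean plus 5 SD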;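 further: positive B-score marks a calcium rise read as TRPC4 activation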
#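 Test system: HEK293 cells stably co-expressing mouse TRPC4beta and mu-opioid receptor | Schedule: Fluo4 dye loading 45 min at room temperature, 110 s recording | Measured by: Kinetic Fluo4 calcium fluorescence, 5 s baseline at 1 Hz | Evaluation: B score of integrated ratio | Controls: Buffer (low) and maximal DAMGO (high)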
# TRPC4 inh – TRPC4 (mouse) channel inhibition; B-score at 10 µM; HEK293 TRPC4beta/mu-opioid, DAMGO-evoked Fluo4 calcium flux; hits give low values; actives 0.39% (n = 300,000); Q9QUQ5; AID 2247;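 active means B-score over 3 SD under the library average, no early fluorescence shift, positive overall ratio signal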
#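 Signal: kinetic Fluo4 fluorescence imaging of calcium influx. Material: stable TRPC4beta/mu-opioid receptor HEK293 cells. Probe or stimulus: DAMGO in two steps, submaximal then maximal.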
# TRPC6 act – activators of mouse TRPC6 channel; B-score at 10 µM; actives 0.13% (n = 310,000); Q61143; AID 2550; HEK293-TRPC6 membrane potential dye fluorescence; hits give high values;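 active means B-score of the integrated fluorescence ratio above library mean plus 3 SD, and starting fluorescence ratio within library mean plus 5 SD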;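 further: higher score means more depolarization so channel activation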
# TRPC6 inh – inhibitors of mouse TRPC6 channel; Q61143; HEK293-TRPC6, membrane potential dye, ACh-evoked depolarization; hits give low values; B-score at 10 µM; actives 1.1% (n = 310,000);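 active means B-score under library mean minus 3 SD, initial fluorescence not abnormally high, positive integrated signal ratio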;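 further: B-score derived from integrated fluorescence ratio over the kinetic read; more negative B-score means stronger inhibition of depolarization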
# TRPC4 spec 2 – second selectivity test of TRPC6 inhibitors: effect on mouse TRPC4; shares compounds with TRPC6 inh; HEK293 TRPC4/MOR, membrane potential dye fluorescence; channel activated by saturating DAMGO dose; inhibition, % at 10 µM; actives 42% (n = 920);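 active means compounds whose fluorescence signal differed from control wells by over 3 SD, either direction, in both duplicate plates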
# TRPC4 spec – selectivity of TRPC6 inhibitors: effect on mouse TRPC4; shares compounds with TRPC6 inh; HEK293 TRPC4/mu-opioid, membrane potential fluorescence; activity change, negative = inhibition, % at 10 µM; actives 61% (n = 920); AID 2777;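 active means rise or fall in signal beyond 3 SD of buffer-only wells in both replicate plates, either sign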;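 further: integrated kinetic ratio of fluorescence range over baseline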
# HEK293 MPD ctr 2-1 – second check of TRPC6 inhibitor effects in parental HEK293 cells | shares compounds with TRPC6 inh | actives 31% (n = 920) | signal change vs control, % at 10 µM | parental HEK293 membrane potential dye fluorescence; maximal acetylcholine challenge after compound addition;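 active means membrane potential signal moving either way by over 3 SD of the maximum-effect control, in both duplicate plates, meaning non-specific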
# HEK293 MPD ctr-1 – parental HEK293 nonspecific activity of TRPC6 inhibitors; shares compounds with TRPC6 inh; parental HEK293 membrane potential dye fluorescence; membrane potential signal change, % at 10 µM; actives 60% (n = 920);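 active means membrane potential signal shifting up or down by more than 3 SD of buffer-only wells, on both duplicate plates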
# HEK293 MPD ctr-2 – checks TRPC6 modulator effects in parental HEK293 cells; membrane potential signal change, % at 10 µM; shares compounds with TRPC6 inh; membrane potential dye fluorescence; actives 51% (n = 2,400); AID 488924;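 active means membrane potential signal moves up or down beyond 5 SD from buffer-only wells, on both duplicate plates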
# HEK293 MPD ctr 2-2 – second check of TRPC6 modulator effects in parental HEK293 cells | shares compounds with TRPC6 inh | membrane potential dye fluorescence; after compound, maximal acetylcholine stimulation | inhibition, % at 10 µM | actives 14% (n = 2,400) | AID 488926;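 active means membrane potential signal drops by more than 5 SD from the mean control signal, in both duplicate plates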;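 further: plate controls were acetylcholine ECmax control wells for no effect and buffer only wells for full effect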
# TRPC4/MOR mod – selectivity of TRPC6 modulators against mouse TRPC4 | shares compounds with TRPC6 inh | percent change from control (negative = decrease, positive = increase), % at 10 µM | HEK293 TRPC4/mu-opioid, membrane potential fluorescence | actives 69% (n = 2,400);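 active means membrane potential signal moved up or down beyond 5 SD of buffer control wells, in both duplicate plates, actives on both sides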;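 further: plate controls were assay buffer wells for no effect and DAMGO maximal-effect wells for full effect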
# TRPC4 ctr inh 2 – second selectivity test of TRPC6 modulators against mouse TRPC4; HEK293 TRPC4/mu-opioid, membrane potential dye fluorescence; stimulated with maximal-effect DAMGO; shares compounds with TRPC6 inh; actives 55% (n = 2,400); inhibition, % at 10 µM;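 active means drop in membrane potential signal beyond 5 SD of the control wells in both duplicate plates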;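 further: TRPC4 counter screen for TRPC6 hits run under conditions tuned for TRPC6 not TRPC4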
# TRPC6 block conf – confirmation of mouse TRPC6 inhibitors; shares compounds with TRPC6 inh; inhibition, % at 10 µM; actives 43% (n = 3,300); HEK293-TRPC6, membrane potential dye, ACh-evoked depolarization;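 active means fluorescence ratio falls more than 5 SD below the full-stimulation control mean, in both duplicate runs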;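 further: integrated fluorescence ratio of peak minus minimum over baseline after agonist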
# TRPC6 act conf – confirmation of mouse TRPC6 activators. actives 11% (n = 2,800). HEK293-TRPC6 membrane potential dye fluorescence, FDSS. AID 488961. activation, % at 10 µM. shares compounds with TRPC6 inh;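 active means ratio signal rise beyond 5 SD above unstimulated control wells' mean, seen in both duplicate runs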;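 further: plate controls were buffer EC0 wells for no effect and acetylcholine ECmax response for full effect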
# Numbers without * were called inactive; i = inactive; . = no result given; + = active, no number.
SMILES,TRPC4 PAM,TRPC4 agonist,TRPC4 inh,TRPC6 act,TRPC6 inh,HEK293 MPD ctr-2,HEK293 MPD ctr 2-2,TRPC4/MOR mod,TRPC4 ctr inh 2,TRPC6 block conf,TRPC6 act conf,others
CCCCCCSc1ccc([C@H]2N[C@@](CC(C)C)(C(=O)OC)[C@H]3C(=O)N(C)C(=O)[C@@H]23)cc1OC,i,i,i,i,i,.,.,.,.,.,.,
CCN(CC)S(=O)(=O)c1ccc2c(c1)c(=O)c(C(=O)NCCN(C)CCc1ccccc1)cn2C,i,i,i,i,-5.4*,-64%*,i,-17%*,63%*,i,i,
CC(NCCC(Cc1ccccc1)c1ccco1)c1ccccc1 (stereo not given),i,i,-6*,12*,-5.6*,167%*,i,42%*,40%*,i,36%*,
C=CCOc1ccc(Br)cc1CNC(C)(C)C,i,i,i,i,-6.1*,214%*,98%*,52%*,100%*,80%*,.,
O=C(NNS(=O)(=O)c1ccc2ccccc2c1)C1CCN(Cc2ccccc2)CC1,i,i,i,i,-18*,.,.,.,.,83%*,.,TRPC4 spec 2=i;TRPC4 spec=4.8%*;HEK293 MPD ctr 2-1=0.0%*;HEK293 MPD ctr-1=5.2%*
CCNNC(=O)C(O)(Cc1ccccc1)Cc1ccccc1,i,i,i,i,i,.,.,.,.,.,.,
O=C(CC1CCCCC1)NCCS(=O)(=O)N1CCN(c2ccccc2)CC1,i,i,i,i,i,.,.,.,.,.,.,
Cc1ccc(Cn2c(SCC(=O)N(C)C3CCS(=O)(=O)C3)nc3ccccc3c2=O)cc1 (stereo not given),i,i,i,i,i,.,.,.,.,.,.,
COc1ccc(NC(=O)c2cc(C)on2)cc1,i,i,i,i,i,.,.,.,.,.,.,
O=C(CN1C(=O)NC2(CCCC2)C1=O)OCCOc1ccc(Br)cc1,i,i,i,i,i,.,.,.,.,.,.,
CCN(CC)Cc1ccc(OC)c(Cl)c1,i,i,i,i,i,.,.,.,.,.,.,
CCN(C(=O)COC(=O)CSc1ccccc1)c1c(N)n(Cc2ccccc2)c(=O)[nH]c1=O,i,i,i,i,i,.,.,.,.,.,.,
COc1cc(N/C(N)=N/c2nc(C)cc(C)n2)c(OC)cc1Cl,i,i,i,i,-8.2*,.,.,.,.,90%*,i,TRPC4 spec 2=i;TRPC4 spec=-11%*;HEK293 MPD ctr 2-1=i;HEK293 MPD ctr-1=-170%*
COc1ccc(OC)c(S(=O)(=O)Nc2c(NC3CCCCC3)c3ccccc3oc2=O)c1,i,i,i,i,i,.,.,.,.,.,.,
Cc1ccsc1C(=O)N(C)CC(=O)N(CC(C)C)c1c(N)n(CC(C)C)c(=O)[nH]c1=O,i,i,i,i,i,.,.,.,.,.,.,
CCCCNC(=O)c1cc2c(=O)n3cccc(C)c3nc2n(CCN2CCOCC2)c1=N,i,i,i,i,-6.6*,.,.,.,.,i,i,TRPC4 spec 2=i;TRPC4 spec=i;HEK293 MPD ctr 2-1=-26%*;HEK293 MPD ctr-1=i
CCOc1ccc(NC(=O)CC(Cc2cc(C)cc(C)c2)C(=O)O)cc1 (stereo not given),i,i,i,i,-5.6*,i,i,i,i,i,i,
C[N+]1(CC#CC(O)(c2ccccc2)c2ccccc2)CCCC1,i,i,i,i,-7.3*,.,.,.,.,91%*,i,TRPC4 spec 2=i;TRPC4 spec=i;HEK293 MPD ctr 2-1=-27%*;HEK293 MPD ctr-1=i
Cc1ccc(C(=O)NCCCNC(=O)COc2ccc(C)c(C)c2)cn1,i,i,i,i,i,.,.,.,.,.,.,
CC[n+]1c(/C=C(/C)SC)sc2ccccc21,i,i,i,i,-7.5*,-275%*,82%*,-48%*,52%*,67%*,i,
CCOc1ccc(CCNC(=O)C2CCCN(c3nn4c(=O)cc(C)nc4s3)C2)cc1OCC (stereo not given),i,i,i,i,i,.,.,.,.,.,.,
Cn1c(=O)c2c(nc(SCCN3CCOCC3)n2Cc2ccc(F)cc2)n(C)c1=O,i,i,i,i,i,.,.,.,.,.,.,
CCOC(=O)c1c(CN2CCCCC2)n(C)c2cc(Br)c(O)c(CN(C)C)c12,i,i,i,i,-7.1*,-252%*,i,-52%*,58%*,45%*,i,
COc1ccc(CNC2CCCc3ccccc32)c(OC)c1 (stereo not given),i,i,i,i,-6*,218%*,i,53%*,63%*,64%*,.,
CCN1C(=O)c2ccc(C(=O)Nc3cccc(C(=O)O)c3)cc2C1=O,i,i,i,i,i,.,.,.,.,.,.,
SMILES,TRPC4 PAM,TRPC4 agonist,TRPC4 inh,TRPC6 act,TRPC6 inh,HEK293 MPD ctr-2,HEK293 MPD ctr 2-2,TRPC4/MOR mod,TRPC4 ctr inh 2,TRPC6 block conf,TRPC6 act conf,others
Cc1cc(C[n+]2cc(Cl)ccc2N)c2ncccc2c1,i,i,i,i,i,.,.,.,.,.,.,
CCOC(=O)N1CCC(N2Cc3cccc(C(=O)Nc4cccc(F)c4)c3C2=O)CC1,i,i,i,i,-9.2*,.,.,.,.,90%*,i,TRPC4 spec 2=i;TRPC4 spec=i;HEK293 MPD ctr 2-1=-12%*;HEK293 MPD ctr-1=i
COc1ccccc1C(=O)Nc1nnc(S(=O)(=O)N(C)Cc2ccccc2)s1,i,i,i,i,i,.,.,.,.,.,.,
N#CCCN(CCN1CCCC1)S(=O)(=O)c1ccc(-c2ccc([N+](=O)[O-])cc2)cc1,i,i,i,i,-7.8*,.,.,.,.,88%*,i,TRPC4 spec 2=32%*;TRPC4 spec=-27%*;HEK293 MPD ctr 2-1=30%*;HEK293 MPD ctr-1=-268%*
Cc1cccc(Nc2c(-c3ccc(O)cc3)nc3ncccn23)c1,i,i,i,i,-5.2*,-55%*,i,-13%*,56%*,i,i,
COC(=O)c1ccc(NC(=O)CCN2CCOCC2)cc1,i,i,i,i,i,.,.,.,.,.,.,
